{"data": "Experimental data of several laboratories", "SIGMAR1": "Sigma non-opioid intracellular receptor 1 (SIGMAR1, Homo sapiens, UniProt Q99720)", "Nectin-4": "Nectin-4 (Homo sapiens, UniProt Q96NY8)", "PFF0160c": "Dihydroorotate dehydrogenase (quinone), mitochondrial (PFF0160c, Plasmodium falciparum, UniProt Q08210)", "note": "Lines come from different studies, so protocols differ."}
{"SMILES": "FC(F)(F)c1ccc2c(c1)N(CCCN1CCN(CCCl)CC1)c1ccccc1S2", "target": "SIGMAR1", "test": "ligand displacement, radioligand", "endpoint": "Ki", "value": "580 nM"}
{"SMILES": "CCCC[C@@H]1NC(=O)[C@H](Cc2ccc(O)cc2)NC(=O)[C@@H]2CCCN2C(=O)[C@H](CC(=O)O)NC(=O)[C@H](C)NC(=O)[C@H](Cc2ccccc2)NC(=O)[C@@H]2CSCCC(=O)N3CN(CN(C3)C(=O)CCSC[C@H](NC(C)=O)C(=O)N[C@@H](CC(C)(C)C)C(=O)N3CCC[C@H]3C(=O)N[C@@H](CCC(=O)O)C(=O)N[C@H](CCCCNC(=O)CCc3cn(CCOCCOCCOCCOCCOCCC(=O)N[C@H]4CSCCC(=O)N5CN6CN(C5)C(=O)CCSC[C@H](NC(=O)[C@@H](CC(=O)O)NC(=O)[C@H](Cc5cccc7ccccc57)NC(=O)[C@@H]5CCCN5C4=O)C(=O)N[C@@H](CCSC)C(=O)N[C@@H](CCCCNC(=N)N)C(=O)N[C@@H](CC(=O)O)C(=O)N[C@@H](Cc4c[nH]c5ccccc45)C(=O)N[C@@H](CO)C(=O)N[C@@H]([C@@H](C)O)C(=O)N4CCC[C@H]4C(=O)N4C[C@H](O)C[C@H]4C(=O)N[C@@H](Cc4c[nH]c5ccccc45)C(=O)N[C@H](C(N)=O)CSCCC6=O)nn3)C(=O)N3CCC[C@H]3C(=O)N[C@@H](Cc3ccc(O)cc3)C(=O)N2)C(=O)CCSCCNC1=O", "target": "Nectin-4", "test": "binding, SPR", "endpoint": "Kd", "value": "1.6 nM"}
{"SMILES": "Cc1cccc(CN2CCN(C(c3ccccc3)c3ccc(Cl)cc3)CC2)c1 (stereo not drawn)", "target": "SIGMAR1", "test": "ligand displacement, radioligand", "endpoint": "Ki", "value": "1250 nM"}
{"SMILES": "CCCC[C@@H]1NC(=O)[C@H](Cc2ccc(O)cc2)NC(=O)[C@@H]2CCCN2C(=O)[C@H](CC(=O)O)NC(=O)[C@H](C)NC(=O)[C@H](Cc2ccccc2)NC(=O)[C@@H]2CSCCC(=O)N3CN(CN(C3)C(=O)CCSC[C@H](NC(C)=O)C(=O)N[C@@H](CC(C)(C)C)C(=O)N[C@@H](CCC(=O)O)C(=O)N[C@@H](CCC(=O)O)C(=O)N[C@H](CCCCNC(=O)CCc3cn(CCOCCOCCOCCN(CCOCCOCCOCCC(=O)N[C@H]4CSCCC(=O)N5CN6CN(C5)C(=O)CCSC[C@H](NC(=O)[C@@H](CC(=O)O)NC(=O)[C@H](Cc5cccc7ccccc57)NC(=O)[C@@H]5CCCN5C4=O)C(=O)N[C@@H](CCSC)C(=O)N[C@@H](CCCCNC(=N)N)C(=O)N[C@@H](CC(=O)O)C(=O)N[C@@H](Cc4c[nH]c5ccccc45)C(=O)N[C@@H](CO)C(=O)N[C@@H]([C@@H](C)O)C(=O)N4CCC[C@H]4C(=O)N4C[C@H](O)C[C@H]4C(=O)N[C@@H](Cc4c[nH]c5ccccc45)C(=O)N[C@H](C(N)=O)CSCCC6=O)CCOCCOCCOCCn4cc(CCC(=O)NCCCC[C@H]5NC(=O)[C@H](CCC(=O)O)NC(=O)[C@H](CCC(=O)O)NC(=O)[C@H](CC(C)(C)C)NC(=O)[C@@H](NC(C)=O)CSCCC(=O)N6CN7CN(C6)C(=O)CCSC[C@H](NC(=O)[C@H](Cc6ccc(O)cc6)NC(=O)[C@@H]6CCCN6C5=O)C(=O)N[C@@H](Cc5ccccc5)C(=O)N[C@@H](C)C(=O)N[C@@H](CC(=O)O)C(=O)N5CCC[C@H]5C(=O)N[C@@H](Cc5ccc(O)cc5)C(=O)N[C@@H](CCCC)C(=O)N[C@H](C(N)=O)CSCCC7=O)nn4)nn3)C(=O)N3CCC[C@H]3C(=O)N[C@@H](Cc3ccc(O)cc3)C(=O)N2)C(=O)CCSC[C@@H](C(N)=O)NC1=O", "target": "Nectin-4", "test": "binding, SPR", "endpoint": "Kd", "value": "5 nM"}
{"SMILES": "CN(C)CCOC(C)(c1ccccc1)c1ccccn1 (stereo not drawn)", "target": "SIGMAR1", "test": "ligand displacement, radioligand", "endpoint": "Ki", "value": "> 10000 nM"}
{"SMILES": "N[C@@H](C[C@]1(C(=O)O)C[C@H]2OC[C@@H](O)[C@@H](O)[C@H]2O1)C(=O)O", "target": "Glutamate receptor ionotropic, kainate 2 (Grik2, Rattus norvegicus, UniProt P42260, A518T)", "test": "ligand displacement, radioligand", "endpoint": "Ki", "value": "61 nM"}
{"SMILES": "CCCC[C@@H]1NC(=O)[C@H](Cc2ccc(O)cc2)NC(=O)[C@@H]2CCCN2C(=O)[C@H](CC(=O)O)NC(=O)[C@H](C)NC(=O)[C@H](Cc2ccccc2)NC(=O)[C@@H]2CSCCC(=O)N3CN(CN(C3)C(=O)CCSC[C@@H](C(N)=O)NC1=O)C(=O)CCSCCC(=O)N[C@@H](CC(C)(C)C)C(=O)N1CCC[C@H]1C(=O)N[C@@H](CCC(=O)O)C(=O)N[C@H](CCCCNC(=O)CCc1cn(CCOCCOCCOCCN(CCOCCOCCOCCC(=O)N[C@H]3CSCCC(=O)N4CN5CN(C4)C(=O)CCSC[C@H](NC(=O)[C@@H](CC(=O)O)NC(=O)[C@H](Cc4cccc6ccccc46)NC(=O)[C@@H]4CCCN4C3=O)C(=O)N[C@@H](CCSC)C(=O)N[C@@H](CCCCNC(=N)N)C(=O)N[C@@H](CC(=O)O)C(=O)N[C@@H](Cc3c[nH]c4ccccc34)C(=O)N[C@@H](CO)C(=O)N[C@@H]([C@@H](C)O)C(=O)N3CCC[C@H]3C(=O)N3C[C@H](O)C[C@H]3C(=O)N[C@@H](Cc3c[nH]c4ccccc34)C(=O)N[C@H](C(N)=O)CSCCC5=O)CCOCCOCCOCCn3cc(CCC(=O)NCCCC[C@H]4NC(=O)[C@H](CCC(=O)O)NC(=O)[C@@H]5CCCN5C(=O)[C@H](CC(C)(C)C)NC(=O)CCSCCC(=O)N5CN6CN(C5)C(=O)CCSC[C@H](NC(=O)[C@H](Cc5ccc(O)cc5)NC(=O)[C@@H]5CCCN5C4=O)C(=O)N[C@@H](Cc4ccccc4)C(=O)N[C@@H](C)C(=O)N[C@@H](CC(=O)O)C(=O)N4CCC[C@H]4C(=O)N[C@@H](Cc4ccc(O)cc4)C(=O)N[C@@H](CCCC)C(=O)N[C@H](C(N)=O)CSCCC6=O)nn3)nn1)C(=O)N1CCC[C@H]1C(=O)N[C@@H](Cc1ccc(O)cc1)C(=O)N2", "target": "Nectin-4", "test": "binding, SPR", "endpoint": "Kd", "value": "2.3 nM"}
{"SMILES": "CCC(c1ccccc1)c1nn2c(-c3cccs3)nnc2s1 (stereo not drawn)", "target": "PFF0160c", "test": "enzyme activity, inhibitor, absorbance", "endpoint": "IC50", "value": "158 nM"}
{"SMILES": "CC(CN1c2ccccc2Sc2ccccc21)N(C)C (stereo not drawn)", "target": "SIGMAR1", "test": "ligand displacement, radioligand", "endpoint": "Ki", "value": "433 nM"}
{"SMILES": "Oc1cc(NC[C@H]2CCC[C@@H]2NCc2cc(Br)cc(Br)c2)nc2ccccc12", "target": "Dihydroorotate dehydrogenase (quinone), mitochondrial (PFF0160c, Plasmodium falciparum, UniProt Q08210, E182D)", "test": "enzyme activity, inhibitor, absorbance", "endpoint": "IC50", "value": "> 10000 nM"}
{"SMILES": "CCCC[C@@H]1NC(=O)[C@H](Cc2ccc(O)cc2)NC(=O)[C@@H]2CCCN2C(=O)[C@H](CCC(=O)O)NC(=O)[C@H](C)NC(=O)[C@H](Cc2ccccc2)NC(=O)[C@@H]2CSCCC(=O)N3CN(CN(C3)C(=O)CCSC[C@H](NC(C)=O)C(=O)N[C@@H](CC(C)(C)C)C(=O)N3CCC[C@H]3C(=O)N[C@@H](CCC(=O)O)C(=O)N[C@H](CCCCNC(=O)CCc3cn(CCOCCOCCOCCOCCOCCC(=O)N[C@H]4CSCCC(=O)N5CN6CN(C5)C(=O)CCSC[C@H](NC(=O)[C@@H](CC(=O)O)NC(=O)[C@H](Cc5cccc7ccccc57)NC(=O)[C@@H]5CCCN5C4=O)C(=O)N[C@@H](CCSC)C(=O)N[C@@H](CCCCNC(=N)N)C(=O)N[C@@H](CC(=O)O)C(=O)N[C@@H](Cc4c[nH]c5ccccc45)C(=O)N[C@@H](CO)C(=O)N[C@@H]([C@@H](C)O)C(=O)N4CCC[C@H]4C(=O)N4C[C@H](O)C[C@H]4C(=O)N[C@@H](Cc4c[nH]c5ccccc45)C(=O)N[C@H](C(N)=O)CSCCC6=O)nn3)C(=O)N3CCC[C@H]3C(=O)N[C@@H](Cc3ccc(O)cc3)C(=O)N2)C(=O)CCSC[C@@H](C(N)=O)NC1=O", "target": "Nectin-4", "test": "binding, SPR", "endpoint": "Kd", "value": "2.5 nM"}
{"SMILES": "COc1nc(NCC(C)C)nc(Oc2ccc(=O)n(Cc3ccccc3)n2)n1", "target": "PFF0160c", "test": "enzyme activity, inhibitor, absorbance", "endpoint": "IC50", "value": "124 nM"}
{"SMILES": "CCCC[C@@H]1NC(=O)[C@H](Cc2ccc(O)cc2)NC(=O)[C@@H]2CCCN2C(=O)[C@H](CC(=O)O)NC(=O)[C@H](C)NC(=O)[C@H](Cc2ccccc2)NC(=O)[C@@H]2CSCCC(=O)N3CN(CN(C3)C(=O)CCSCCC(=O)N[C@@H](CC(C)(C)C)C(=O)N3CCC[C@H]3C(=O)N[C@@H](CCC(=O)O)C(=O)N[C@H](CCCCNC(=O)CCc3cn(CCOCCOCCOCCN(CCOCCOCCOCCC(=O)N[C@H]4CSCCC(=O)N5CN6CN(C5)C(=O)CCSC[C@H](NC(=O)[C@@H](CC(=O)O)NC(=O)[C@H](Cc5cccc7ccccc57)NC(=O)[C@@H]5CCCN5C4=O)C(=O)N[C@@H](CCSC)C(=O)N[C@@H](CCCCNC(=N)N)C(=O)N[C@@H](CC(=O)O)C(=O)N[C@@H](Cc4c[nH]c5ccccc45)C(=O)N[C@@H](CO)C(=O)N[C@@H]([C@@H](C)O)C(=O)N4CCC[C@H]4C(=O)N4C[C@H](O)C[C@H]4C(=O)N[C@@H](Cc4c[nH]c5ccccc45)C(=O)N[C@H](C(N)=O)CSCCC6=O)CCOCCOCCOCCn4cc(CCC(=O)NCCCC[C@H]5NC(=O)[C@H](CCC(=O)O)NC(=O)[C@@H]6CCCN6C(=O)[C@H](CC(C)(C)C)NC(=O)CCSCCC(=O)N6CN7CN(C6)C(=O)CCSC[C@H](NC(=O)[C@H](Cc6ccc(O)cc6)NC(=O)[C@@H]6CCCN6C5=O)C(=O)N[C@@H](Cc5ccccc5)C(=O)N[C@@H](C)C(=O)N[C@@H](CC(=O)O)C(=O)N5CCC[C@H]5C(=O)N[C@@H](Cc5ccc(O)cc5)C(=O)N[C@@H](CCCC)C(=O)NCCSCCC7=O)nn4)nn3)C(=O)N3CCC[C@H]3C(=O)N[C@@H](Cc3ccc(O)cc3)C(=O)N2)C(=O)CCSCCNC1=O", "target": "Nectin-4", "test": "binding, SPR", "endpoint": "Kd", "value": "4 nM"}
{"SMILES": "CCCCN(C)CC#Cc1ccc2[nH]c(C)c(Cl)c(=O)c2c1", "target": "PFF0160c", "test": "enzyme activity, inhibitor, absorbance", "endpoint": "IC50", "value": "4550 nM"}
{"SMILES": "O=S(=O)(O)c1nc2ccccc2[nH]1", "target": "racE (Bacillus subtilis, UniProt P94556)", "test": "enzyme activity, inhibitor, absorbance", "endpoint": "IC50", "value": "128000 nM"}
